# Read-outs that look alike come from different tables or passages of the source.
# Columns and labels:
# [1] = cited from earlier work
# DU-145 prostate cells = settings: cited from earlier work
# PC-3 cells = settings: cited from earlier work
# [2] = Determination of log P values; type: physicochemical; settings: n-octanol/water 3 mL:3 mL, 100 µL radiotracer, gamma counter, triplicate samples
# How it was run: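 Radiotracer (100 µL; 99mTc labeling by stannous-tartrate exchange at 100°C, 20 min) was added to equal volumes (3 mL each) of n-octanol and water, stirred vigorously and centrifuged. Triplicate samples from each phase were gamma-counted to give the partition ratio and log P.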
# [3] = system: PC-3 human prostate carcinoma cells; test: In vitro cell binding assay with increasing cold conjugate; type: cell-based; settings: 120 min
# How it was run: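 PC3 androgen-independent cells were grown in RPMI 1640 with 10% (v/v) fetal calf serum at 37°C, 5% CO2, harvested near confluency by trypsinization, and seeded at 10^6 cells/well 24 h before assay. Wells received 90 pM 99mTc-labeled peptide with increasing cold conjugate (1 nM to 18 nM) and were incubated 120 min. Cell-associated radioactivity was gamma-counted.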
# [4] = Biodistribution in healthy Swiss mice; type: in vivo; settings: i.v. 0.1 mL/18.5 MBq, mean ± SD n = 6
# How it was run: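 Male Swiss albino mice (20 - 25 g) received 99mTc-labeled conjugate by tail vein (0.1 mL/18.5 MBq). Six mice per time point were killed by cervical dislocation at 5, 30, 90 and 240 min. Organs were excised, weighed and counted on a NaI(Tl) gamma counter; stomach and intestine were counted after removing luminal contents. %ID/g was calculated using injected-dose activity as standard; mean ± SD.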
# PC-3 tumors [5] = test: Biodistribution in Nude mice bearing PC-3 tumors; type: in vivo; settings: for Blood uptake / Bone uptake / Heart uptake / Lung uptake / Muscle uptake / Spleen uptake / Stomach uptake / Tumor uptake: mean ± SD n = 6
# How it was run: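 Athymic male nude mice (16 - 20 g) received 5.0×10^6 PC3 cells subcutaneously in the upper back; tumors grew 2–3 weeks to about 1 cm diameter. 99mTc-labeled conjugate was given by tail vein and biodistribution evaluated at 30 and 90 min post-injection; blocking groups were coinjected with excess cold conjugate. Organs were excised, weighed and gamma-counted; %ID/g was computed against injected-dose activity; mean ± SD, n = 6.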
# PC-3 tumors [6] = type: in vivo; settings: PC-3 tumor-bearing mice
substance,measurement,setting,value
FRPNRAQDYNTN [DUP-1],serum stability,[1],serum-instable
same,binding to DU-145 prostate cells,DU-145 prostate cells,high affinity
same,binding to PC-3 cells,PC-3 cells,high affinity
FRPNRAQDYNTNK-SAMA-G-G-G-Ahx-NH2 [99mTc-SAMA-G3-Ahx-DUP-1],partition ratio,[2],0.00389
same,Radioactivity associated with PC3 tumor cells (binding),"[3]; 90 pM 99mTc-labeled peptide, no cold peptide, 37°C",~1.97%
same,decrease of binding with cold peptide,"[3]; cold conjugate increased 0 to 18 nM, 90 pM tracer",63%
same,Blood uptake,[4]; 5 min,1.21±0.02 %ID/g
same,Bone uptake,[4]; 5 min,0.84±0.17 %ID/g
same,Heart uptake,[4]; 5 min,0.82±0.14 %ID/g
same,Kidney uptake,[4]; 5 min,22.62±2.03 %ID/g
same,Liver uptake,[4]; 5 min,12.31±2.19 %ID/g
same,Lung uptake,[4]; 5 min,1.48±0.23 %ID/g
same,Muscle uptake,[4]; 5 min,0.77±0.06 %ID/g
same,Pancreas uptake,[4]; 5 min,1.44±0.33 %ID/g
same,Spleen uptake,[4]; 5 min,1.37±0.18 %ID/g
same,Blood uptake,[4]; 30 min,0.43±0.06 %ID/g
same,Bone uptake,[4]; 30 min,0.20±0.01 %ID/g
same,Heart uptake,[4]; 30 min,0.24±0.07 %ID/g
same,Kidney uptake,[4]; 30 min,21.06±0.41 %ID/g
same,Liver uptake,[4]; 30 min,8.58±1.75 %ID/g
same,Lung uptake,[4]; 30 min,0.73±0.16 %ID/g
same,Muscle uptake,[4]; 30 min,0.14±0.04 %ID/g
same,Pancreas uptake,[4]; 30 min,0.18±0.11 %ID/g
same,Spleen uptake,[4]; 30 min,0.28±0.07 %ID/g
same,Blood uptake,[4]; 90 min,0.08±0.01 %ID/g
same,Bone uptake,[4]; 90 min,0.05±0.02 %ID/g
same,Heart uptake,[4]; 90 min,0.04±0.01 %ID/g
same,Kidney uptake,[4]; 90 min,7.28±2.07 %ID/g
same,Liver uptake,[4]; 90 min,1.57±0.57 %ID/g
same,Lung uptake,[4]; 90 min,0.15±0.037 %ID/g
same,Muscle uptake,[4]; 90 min,0.51±0.01 %ID/g
same,Pancreas uptake,[4]; 90 min,0.05±0.01 %ID/g
same,Spleen uptake,[4]; 90 min,0.09±0.03 %ID/g
same,Blood uptake,[4]; 240 min,0.05±0.01 %ID/g
same,Bone uptake,[4]; 240 min,0.05±0.01 %ID/g
same,Heart uptake,[4]; 240 min,0.03±0.02 %ID/g
same,Kidney uptake,[4]; 240 min,3.22±0.43 %ID/g
same,Liver uptake,[4]; 240 min,1.53±0.64 %ID/g
same,Lung uptake,[4]; 240 min,0.13±0.07 %ID/g
same,Muscle uptake,[4]; 240 min,0.17±0.07 %ID/g
same,Pancreas uptake,[4]; 240 min,0.04±0.01 %ID/g
same,Spleen uptake,[4]; 240 min,0.07±0.02 %ID/g
same,Uptake ratio Tumor/blood,PC-3 tumors [5]; 30 min post-injection,1.23
same,Uptake ratio Tumor/muscle,PC-3 tumors [5]; 30 min post-injection,3.15
same,Blood uptake,PC-3 tumors [5]; 30 min post-injection,0.69±0.14 %ID/g
same,Bone uptake,PC-3 tumors [5]; 30 min post-injection,0.31±0.08 %ID/g
same,Heart uptake,PC-3 tumors [5]; 30 min post-injection,0.41±0.02 %ID/g
same,Lung uptake,PC-3 tumors [5]; 30 min post-injection,1.24±0.43 %ID/g
same,Muscle uptake,PC-3 tumors [5]; 30 min post-injection,0.27±0.27 %ID/g
same,Spleen uptake,PC-3 tumors [5]; 30 min post-injection,0.56±0.13 %ID/g
same,Stomach uptake,PC-3 tumors [5]; 30 min post-injection,1.05±0.07 %ID/g
same,Tumor uptake,PC-3 tumors [5]; 30 min post-injection,0.85±0.19 %ID/g
same,Uptake ratio Tumor/blood,PC-3 tumors [5]; 90 min post-injection,1.78
same,Uptake ratio Tumor/muscle,PC-3 tumors [5]; 90 min post-injection,1.32
same,Blood uptake,PC-3 tumors [5]; 90 min post-injection,0.23±0.06 %ID/g
same,Bone uptake,PC-3 tumors [5]; 90 min post-injection,0.30±0.05 %ID/g
same,Heart uptake,PC-3 tumors [5]; 90 min post-injection,0.10±0.10 %ID/g
same,Lung uptake,PC-3 tumors [5]; 90 min post-injection,0.34±0.27 %ID/g
same,Muscle uptake,PC-3 tumors [5]; 90 min post-injection,0.31±0.11 %ID/g
same,Spleen uptake,PC-3 tumors [5]; 90 min post-injection,0.54±0.19 %ID/g
same,Stomach uptake,PC-3 tumors [5]; 90 min post-injection,0.72±0.27 %ID/g
same,Tumor uptake,PC-3 tumors [5]; 90 min post-injection,0.41±0.11 %ID/g
same,cold conjugate-blocked tumor uptake,PC-3 tumors [6]; 30 min post-injection,82%
same,cold conjugate-blocked tumor uptake,PC-3 tumors [6]; 90 min post-injection,83%

# Reference: paper PMC3275116 (Clinics, 2012)
